Where a name gives a salt, the structure may show the parent alone. Active and inactive are the calls of the source. The calls are words filed in the database; no cut-off is given here.
How the values were obtained:
[1] = Antagonist activity at muscarinic acetylcholine receptor in guinea pig ileum assessed as inhibition of acetylcholine-induced contraction; assay type: tissue-based, Cavia porcellus
Summary of the method: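 Ileum segments (~2 cm) from freshly killed guinea pigs in a 10-mL organ bath of Tyrode solution at 37 °C, air-bubbled. Isotonic contractions recorded. Acetylcholine dose-response curves run without and with antagonist. Affinity constants calculated from the dose ratio. Values are means of two to four separate experiments ± SD.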

[2] = Toxicity in ip dosed mouse; assay type: organism-based; settings: in vivo
Summary of the method: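 Preliminary LD50 determination in mice given the drugs intraperitoneally.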

Cavia porcellus [3] = species on record: Cavia porcellus; assay: Competitive antagonist activity at muscarinic acetylcholine receptor in guinea pig ileum assessed as inhibition of acetylcholine-induced contraction at 1X10'-8 M; assay type: tissue-based
Summary of the method: (§1)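 Guinea pig ileum (~2 cm, freshly killed animals) in a 10-mL Tyrode bath at 37 °C, air-bubbled, isotonic lever recording. Acetylcholine dose-response curves recorded alone and with antagonist present at a single fixed concentration (1×10^-8 or 1.1×10^-8 M). The curves were compared for shift.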

[4] = Displacement of [3H]4-NMPB from muscarinic acetylcholine receptor in mouse brain; assay type: tissue-based
Cavia porcellus [5] = species on record: Cavia porcellus; assay: Competitive antagonist activity at muscarinic acetylcholine receptor in guinea pig ileum assessed as inhibition of acetylcholine-induced contraction at 1.1X10'-8 M; assay type: tissue-based; summary of the method: as §1

CN1[C@@H]2CC[C@@H](C[C@H](OC(=O)C(CO)c3ccccc3)C2)N1C (stereo not given in full)
Kd [1]: 0.091 nM

CN1[C@@H]2CC[C@@H](C[C@H](OC(=O)C(CO)c3ccccc3)C2)N1C (stereo in doubt; 1)
LD50 [2]: 150 mg/kg
Kd [1]: 1.7 nM

CN1[C@@H]2CC[C@@H](C[C@H](OC(=O)C(CO)c3ccccc3)C2)N1C (stereo in doubt; 2) [listing 1 of 2 here]
Kd [1]: 0.066 nM

CN1[C@@H]2CC[C@@H](C[C@H](OC(=O)C(CO)c3ccccc3)C2)N1C (stereo in doubt; 2) [listing 2 of 2 here]
inhibition (Cavia porcellus [3]): Active

CN1[C@@H]2CC[C@@H](C[C@H](OC(=O)C(CO)c3ccccc3)C2)N1C (stereo in doubt; 4)
Kd [1]: 170 nM

CN1[C@@H]2CC[C@@H](C[C@H](OC(=O)C(CO)c3ccccc3)C2)N1C (stereo in doubt; 5) [listing 1 of 2 here]
Kd [4]: 2.1 nM
Kd [1]: 1.6 nM

CN1[C@@H]2CC[C@@H](C[C@H](OC(=O)C(CO)c3ccccc3)C2)N1C (stereo in doubt; 5) [listing 2 of 2 here]
inhibition (Cavia porcellus [5]): Active

CN1[C@@H]2CC[C@H]1C[C@@H](OC(=O)C(CO)c1ccccc1)C2 (stereo not given in full) [ATROPINE SULFATE]
Kd [1]: 0.49 nM

From ChEMBL document CHEMBL3227925, “Structure-activity relationship in a new series of atropine analogues. 1. N,N'-Disubstituted 6,7-diazabicyclo[3.2.2]nonane derivatives” (J Med Chem, 1979)
